Measurements: ChEMBL document CHEMBL1821632 (2011)
Activity calls are given as the source filed them. The calls are words filed in the database; no cut-off is given here.

How the values were obtained:
[1] = test system: Lipid bilayer; assay: Binding affinity to dipalmitoyl phosphatidyl choline lipid bilayer assessed as decrease in pre-transition temperature at compound to lipid molar ratio of 1:5 by DSC technique
Method in brief: (§1)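 DPPC bilayers carried additive at additive:lipid molar ratios of 0:100, 1:5, 1:2 or 1:1. Samples were degassed under vacuum and scanned by DSC from 20 to 60 °C at 10 °C/h. The pre-transition and main transition (Tm) temperatures were read from the thermograms and compared with the additive-free lipid.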

[2] = test system: Lipid bilayer; assay: Binding affinity to dipalmitoyl phosphatidyl choline lipid bilayer assessed as decrease in pre-transition temperature at compound to lipid molar ratio of 1:1 by DSC technique; method in brief: as §1
[3] = test system: Lipid bilayer; assay: Binding affinity to dipalmitoyl phosphatidyl choline lipid bilayer assessed as decrease in pre-transition temperature by DSC technique
[4] = (§2) Antifertility activity against goat epididymis sperm cells assessed as loss of sperm motility at 1.25 mM by Sander-Cramer test; assay type: functional, Capra hircus
Method in brief: (§3)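 Sperm came from the cauda epididymis of goats. Tissue pieces were allowed to settle out, and the cells were washed, pelleted and resuspended in buffer. Cells were diluted in Dulbecco buffer (control) or in 1.25 mM drug solution. Motility was scored by the Sander-Cramer method, examining at least six microscope fields per slide at 1 h and 2 h of incubation.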

[5] = test system: Lipid bilayer; assay: Binding affinity to dipalmitoyl phosphatidyl choline lipid bilayer assessed as decrease in main transition temperature by DSC technique
[6] = test system: Lipid bilayer; assay: Binding affinity to dipalmitoyl phosphatidyl choline lipid bilayer assessed as decrease in main transition temperature at compound to lipid molar ratio of 1:5 by DSC technique; method in brief: as §1
[7] = test system: Lipid bilayer; assay: Binding affinity to dipalmitoyl phosphatidyl choline lipid bilayer assessed as decrease in main transition temperature at compound to lipid molar ratio of 1:1 by DSC technique; method in brief: as §1
[8] = test system: Sperm; assay: Antifertility activity against goat epididymis sperm cells assessed as inhibition of sperm motility at 1.25 mM after 1 hr by Sander-Cramer test; assay type: functional; conditions: Capra hircus; method in brief: as §3
[9] = test system: Sperm; assay: as §2; assay type: functional; conditions: Capra hircus; method in brief: as §3

Row | Structure (SMILES) | Activity [1] | Activity [2] | Activity [3] | Activity [4] | Tm [5] | Tm [6] | Tm [7] | inhibition [8] | inhibition [9]
1 | COC(=O)C1=C(C)NC(C)=C(C(=O)OC)C1c1ccccc1[N+](=O)[O-] | Active | Active | Active |  |  |  |  |  | 
2 | CCOC(=O)C1=C(C)NC(C)=C(C(=O)OCC)C1c1ccc(Cl)cc1 | Active | Active | Active | 25% |  |  |  |  | 
3 | CCOC(=O)C1=C(C)NC(C)=C(C(=O)OCC)C1c1ccccc1 | Active | Active | Active | 25% |  |  |  |  | 
4 | CCOC(=O)C1=C(C)NC(C)=C(C(=O)OCC)C1c1ccc(O)cc1 | Active | Active | Active |  | 4.25 °C | 4.25 °C | 4.25 °C | Active | 
5 | CCOC(=O)C1=C(C)NC(C)=C(C(=O)OCC)C1c1ccccc1O | Active | Active | Active |  |  |  |  |  | Active
6 | O=C(O)c1cc(/N=N/c2ccc(S(=O)(=O)Nc3ccccn3)cc2)ccc1O | Active | Active | Active |  |  |  |  |  | 
